From article PMC11604526 (Cell Reports Medicine, 2024)
Square brackets hold non-standard residues; d marks the D form. Ends that are not written are not given here. Dmt = Cc1cc(O)cc(C)c1C[C@H](N)C(=O)O; Cha = N[C@@H](CC1CCCCC1)C(=O)O

Experiments:
GAT-1-Synt1A interaction = GAT-1-Synt1A interaction (Mus musculus, UniProt P31648); assay: Synt1A-GAT-1 uncoupling activities of ZLQ series of compounds; conditions: Figures S4A/S4B; n = 3
[1] = system: mice with photothrombotic stroke; assay: Motor function; type: in vivo, mouse
In short: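 Photothrombotic stroke was induced with rose bengal, holding body temperature at 37 ± 0.5°C. For grid walking, each mouse walked freely for 5 min on a wire grid 50 cm high. For the cylinder task, mice explored a clear cylinder (15 cm tall, 10 cm diameter) for 5 min, and only rears with both forelimbs clearly visible were timed. Tests ran 7 days before stroke and at set days after stroke.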

GAT-1 and Synt1A = GAT-1 and Synt1A total levels and membrane fractions in cultured neurons; type: cell-based, mouse; conditions: GSNO 50 μM for 6 h; n = 5
In short: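 Primary cortical neurons from E16 mice were grown on poly-L-ornithine in Neurobasal with 2% B27. For membrane fractions, cells were permeabilized in extraction buffer 1 and spun at 1000 ×g for 5 min; the pellet was resuspended in buffer 2B to extract integral membrane proteins. β-Actin was checked to confirm fraction purity. Western blots used anti-GAT-1 and anti-syntaxin1A (both 1:4000) and anti-Na+-K+-ATPase (1:1000).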

[2] = system: extracellular GABA ([GABA]o); assay: Extracellular GABA in peri-infarct cortex; type: in vivo, mouse; conditions: microinjection 0.2 pmol/d days 5-7 after stroke; day 8 after stroke; microdialysis; n = 6
In short: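 A CMA7 microdialysis probe was placed in peri-infarct cortex (AP 0, ML −0.65, DV −1.5 mm from bregma). It was perfused at 1 μL/min with bicarbonate-buffered saline containing 10 mM glucose. Dialysate was collected in 20-min fractions over 2 h, and the second fraction was analysed. GABA was measured by ELISA (activator, 37°C for 15 min in the dark, stop solution, A450).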

Synt1A-VAMP-2 complex = assay: Co-IP of Synt1A-VAMP-2 complex in peri-infarct cortex; type: in vivo, mouse; conditions: microinjection 0.2 pmol/d days 5-7 after stroke; day 8; n = 5
In short: (§1)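 Photothrombotic stroke was induced with rose bengal. Peptide was infused into the peri-infarct cortex through a 33-gauge injector in a guide cannula implanted in the infarct core (AP 0, ML −1.5, DV −1.0 mm from bregma). Dissected tissue was lysed 30 min in ice-cold RIPA and spun at 12,000 ×g for 15 min at 4°C. Lysates were precleared 1 h at 4°C with protein G magnetic beads before co-IP.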

[3] = system: layer 5 peri-infarct pyramidal neurons; assay: Whole-cell recordings in acute brain slices from treated mice; type: in vivo, mouse
peri-infarct cortex = assay: In vivo LFP and spike recording in peri-infarct cortex; parameters: species or system mouse; conditions: infused days 5-11 after stroke; recorded day 12
In short: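 Spike-firing time histograms were built by counting spikes in sequential 1 s bins. Movement-related change was expressed as ((firing events during movement − firing events during stillness)/firing events during stillness) × 100.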

GAT-1 [4] = assay: 3H-GABA uptake in HEK293 cells overexpressing GAT-1; type: cell-based; conditions: 100 nM; compared with Tat-Synt1A251-265mut (100 nM); n = 5
In short: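 HEK293 cells were kept in MEM with 10% FBS and transduced with lentiviral GAT-1-EGFP. These GAT-1-overexpressing cells were incubated with peptide (100 nM), or with the mutant control peptide at the same concentration, before 3H-GABA uptake was measured.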

[5] = system: SNARE complex (Synt1A, SNAP-25, VAMP-2); assay: SNARE complex and monomer levels in synaptosomes; type: in vivo, mouse; conditions: 0.2 pmol/d days 5-7 after stroke, day 8
In short: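 Peri-infarct tissue was homogenised at 4°C in 320 mM sucrose, 1 mM NaHCO3, 1 mM MgCl2 and 0.5 mM CaCl2. The homogenate was spun at 500 ×g for 2 min, and the supernatant at 10,100 ×g for 10 min. The pellet was resuspended in 0.32 M sucrose, layered on 0.8 M sucrose and spun at 9100 ×g for 15 min. The 0.8 M fraction was pelleted at 12,000 ×g for 15 min and taken up in SDS lysis buffer.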

Synt1A-SNAP-25 complex = assay: Co-IP of Synt1A-SNAP-25 complex in peri-infarct cortex; type: in vivo, mouse; conditions: microinjection 0.2 pmol/d days 5-7 after stroke; day 8; n = 5
In short: as §1

[6] = system: midline-crossing BDA+ fibers, C7 spinal cord; assay: BDA tract tracing, axonal sprouting; type: in vivo, mouse; conditions: treatment days 5-11 after stroke; BDA day 34, staining day 48; n = 6
In short: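 Contralateral cortex injected at two sites with 10% biotinylated dextran amine on day 34 after stroke. Fourteen days later, mice were transcardially perfused with ice-cold saline, then 4% PFA. Transverse cervical spinal cord and coronal brain sections were cut at 40 μm. BDA+ axons were labelled with streptavidin-Cy3 (1:500). Analysis was blinded.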

GAT-1 [7] = assay: GAT-1 level and membrane fraction; type: cell-based; conditions: 100 nM; compared with Tat-Synt1A251-265mut; n = 5
In short: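 HEK293 cells lentivirally expressing GAT-1-EGFP were exposed to peptide at 100 nM. Cells were permeabilised in Extraction Buffer 1 and spun at 1000 ×g for 5 min to split cytosol from membranes. Integral membrane proteins were extracted from the pellet in Extraction Buffer 2B and taken straight to western blot. β-Actin, a cytosolic marker, served to check membrane-fraction purity.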

[8] = 0.2 pmol/d days 5-7 after stroke, recorded day 8
[9] = compared with Tat-Synt1A251-265mut-treated mice
[10] = compared with sham and Tat-Synt1A251-265mut-treated mice with stroke

Molecule: [dR][Dmt][Cha][dK][dR]-NH2 (N-terminus assumed; SMILES Cc1cc(O)cc(C)c1C[C@H](NC(=O)[C@H](N)CCCNC(=N)N)C(=O)N[C@@H](CC1CCCCC1)C(=O)N[C@H](CCCCN)C(=O)N[C@H](CCCNC(=N)N)C(N)=O) [ZLQ-3]
- GAT-1-Synt1A uncoupling activity among the ZLQ series (GAT-1-Synt1A interaction): most potent GAT-1-Synt1A uncoupling activity
- impairment of motor functions, intranasal 5 mg/kg ([1]; 5 mg/kg intranasally days 5-11 after stroke, test day 12): attenuated the impairment of motor functions

Molecule: N[C@@H](CCC(=O)N[C@@H](CSN=O)C(=O)NCC(=O)O)C(=O)O [GSNO]
- membrane contents of GAT-1 and Synt1A in cultured neurons (GAT-1 and Synt1A): significantly increased membrane contents of GAT-1 and Synt1A
- total levels of GAT-1 and Synt1A in cultured neurons (GAT-1 and Synt1A): had no effects on the total levels of GAT-1 and Synt1A

Molecule: Tat-TKKAVKYQSKARRKK [Tat-Synt1A251-265]
- stroke-induced increase in [GABA]o in the peri-infarct cortex [2]: reversed stroke-induced increase in [GABA]o
- stroke-induced decrease in Synt1A-VAMP-2 complex (Synt1A-VAMP-2 complex): reversed stroke-induced decreases
- mEPSCs, sham-operated mice ([3]; 0.2 pmol/d): had no effect on sham-operated mice
- mIPSCs, sham-operated mice ([3]; 0.2 pmol/d): had no effect on sham-operated mice
- tonic GABA currents (Itonic), sham-operated mice ([3]; 0.2 pmol/d days 5-7, recorded day 8): had no effect on sham-operated mice
- effect of stroke on Itonic, GAT-1 CKO mice with stroke [3, 8]: rather than that in GAT-1 CKO mice with stroke
- effect of stroke on Itonic, WT mice with stroke [3, 8]: reversed the effect of stroke on Itonic
- mEPSC frequency, mice with stroke ([3]; 0.2 pmol/d, day 8 after stroke): reversed stroke-induced decrease in mEPSC frequency
- mIPSC frequency, mice with stroke ([3]; 0.2 pmol/d, day 8 after stroke): reversed the stroke-induced decrease in mIPSC frequency
- sEPSC amplitude, mice with stroke [3, 9]: but not amplitude
- sEPSC frequency, mice with stroke [3, 9]: significantly increased sEPSC frequency
- sIPSC amplitude, mice with stroke [3, 10]: but not amplitude
- sIPSC frequency, mice with stroke [3, 10]: significantly increased sIPSC frequency
- sEPSCs, sham-operated mice ([3]; mouse, in vivo): had no effect on sEPSCs
- sIPSCs, sham-operated mice ([3]; mouse, in vivo): had no effect on sIPSCs of sham-operated mice
- LFP power in delta (1-3 Hz) and theta (4-12 Hz) oscillations (peri-infarct cortex): significantly enhanced
- effects on cortical oscillations in GAT-1 CKO mice (peri-infarct cortex): disappeared in GAT-1 CKO mice
- movement-related spike firing rates, WT mice (peri-infarct cortex): reversed stroke-induced decrease in spike firing rates
- 3H-GABA uptake, HEK293 cells overexpressing GAT-1 (GAT-1 [4]): did not affect
- Synt1A, SNAP-25, or VAMP-2 monomer (synaptosomes) [5]: did not affect
- stroke-induced decreases in SNARE complexes (synaptosomes) ([5]; n = 5-6): reversed stroke-induced decreases in SNARE complexes
- stroke-induced decrease in Synt1A-SNAP-25 complex (Synt1A-SNAP-25 complex): reversed stroke-induced decreases
- number of BDA+ fibers crossing the midline into the denervated spinal cord at the C7 level [6]: significantly increased the number of BDA^+ fibers crossing the midline
- expression of GAT-1, HEK293 cells overexpressing GAT-1 (GAT-1 [7]): did not affect
- membrane distribution of GAT-1, HEK293 cells overexpressing GAT-1 (GAT-1 [7]): did not affect
- motor functions of sham-operated mice ([1]; peptide microinjection, sham-operated mice): had no effect on motor functions of sham-operated mice
